Hits are enriched below; roughly 1.4% of the tested compounds scored in any of these assays.
Efflux pump mplx: inhibitors of Candida efflux pumps in yeast, primary screen, S. cerevisiae, Nile Red, multiplex. S. cerevisiae Candida pump triplex. inhibition, % at 10 µM. 330,000 compounds, 0.44% hits. AID 485275, 2010;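 active = plate passing quality check with inhibition over a set limit, or well fluorescence over plate mean plus 4 SD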;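 also: Nile Red retained in pooled yeast measured as flow cytometry median fluorescence; 0% = buffer negative control and 100% = Enniatin B positive control; higher means more Nile Red kept so more efflux inhibition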
IDE cell activ: human IDE activators in live cells, primary screen, fluorescence polarization, HEK cells, FAbeta-B substrate. Insulin-degrading enzyme (Homo sapiens), P14735. FAbeta-B cleavage; 0% vehicle, 100% cell-free pure enzyme wells. activation, % at 5.96 µM. 340,000 compounds, 0.073% hits. AID 493087, 2011;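 active = activation above the mean of all tested compounds plus 3 SD, set per screening campaign, cut at about 17% in these data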
Tb MetRS inh: T. brucei MetRS inhibitors, primary screen, biochemical, luminescence; inhibition, % at 11.9 µM; methionyl-tRNA synthetase (Trypanosoma brucei brucei); AID 624268, 2012; purified T. brucei MetRS, ATP depletion, Kinase-Glo luminescence; 360,000 compounds, 0.4% hits;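 active = inhibition above a per-plate cutoff of the control wells' mean inhibition plus 3 SD, cut at about 5.5% in these data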;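 also: 0% = DMSO wells median and 100% = median of wells with control inhibitor compound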
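Dosing: 11.9 µM compound single dose, 0.9% DMSO; Assay system: purified T. brucei MetRS enzyme; Measured by: Kinase-Glo luciferase luminescence reporting remaining unconsumed ATP; Schedule: 15 min plus 2 h at 25 °C.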
CR mimetic SO: reduction of superoxide in aged yeast, primary screen, HTS | S. cerevisiae aged cells, superoxide DHE fluorescence; stronger effect = lower value | superoxide response (% of plate mean), % at 10 µM | 330,000 compounds, 0.18% hits | AID 2690, 2010;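 active = superoxide response under a set limit, about three screen SD below normal, cut at about 65% in these data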;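 also: yeast aged for seven days with compound at 30 °C before DHE staining; 100% = average MFI of all compound-treated wells on the plate with controls excluded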
IDE inh: human IDE inhibitors in live cells, primary screen, fluorescence polarization, HEK cells, FAbetaB substrate. AID 434962, 2010. FAbetaB cleavage. 320,000 compounds, 0.41% hits. inhibition, % at 5.59 µM;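 active = percent inhibition above the average of all tested compounds plus 3 SD, set per screening campaign, cut at about 16% in these data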;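 also: IDE supplied by intact live HEK cells; FP after avidin binding of uncleaved biotin substrate so inhibition keeps polarization high; 0% = DMSO wells and 100% = 60 µM reference IDE inhibitor Ii1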
HDAC3 inhib: HDAC3 deacetylase inhibitors, primary screen, biochemical, fluorescence, cell-free homogeneous; Histone deacetylase 3 (Homo sapiens), O15379; recombinant HDAC3, fluorogenic peptide/trypsin coupled; inhibition, % at 8.3 µM; 320,000 compounds, 0.15% hits; AID 2718, 2010; in the data active = inhibition above about 26%, passing the limit was not always enough; inconclusive = no clear call, values can overlap the other calls
* marks the source's active call; other numbers are inactive results; ? = inconclusive; nt = not tested or not shown.

SMILES	Efflux pump mplx	IDE cell activ	Tb MetRS inh	CR mimetic SO	IDE inh	HDAC3 inhib
CCCCCC(O)(c1ccc(OCC)cc1)C(CN1CCOCC1)c1ccccc1 (stereo unspecified)	0	3	-1	112	5	26*
Nc1cc(OC(=O)c2cccs2)nn1S(=O)(=O)c1ccccc1	0	1	0	89	1	96*
O=c1c2c([N+](=O)[O-])cc([N+](=O)[O-])cc2sn1-c1ccc(Br)cc1	0	-53	0	94	96*	?
CCOC(=O)CC1(CC)Oc2ccccc2N1S(=O)(=O)c1ccc(C)cc1 (stereo unspecified)	nt	nt	1	nt	nt	nt
Cc1c(NC(=O)c2ccc(N3CCCC3)c([N+](=O)[O-])c2)cccc1-c1nc2ccccc2s1	0	5	-1	87	10	2
O=C(NN1C(=O)c2ccc(-c3ccc4c(c3)C(=O)N(NC(=O)c3cccnc3)C4=O)cc2C1=O)c1cccnc1	0	-4	0	96	3	1
Cc1ccc(C(OCC(C)(C)C[N+](C)(C)C)c2ccccc2)cc1 (stereo unspecified)	0	3	0	78	-2	0
COc1ccc(NC(=O)C[C@H]2C(=O)N(Cc3ccccc3)C[C@@H]2c2ccc(OC)cc2)cc1	nt	nt	0	nt	nt	nt
Cc1cc(N2CCN(C(C(=O)NC3CCCC3)C(C)(C)C)CC2)c2ccccc2n1 (stereo unspecified)	nt	nt	-1	nt	nt	nt
Cc1ccc2nc(-c3ccc(NC(=O)CN4CCN(C(=O)c5ccco5)CC4)cc3)sc2c1	0	-8	0	108	18*	-8
O=C(NCCc1ccc(Cl)cc1)Nc1cccc(Cl)c1	0	2	7.0*	109	-1	9
Cc1cccc(NC(=O)NCCCCc2ccccc2)c1	-1	6	0	100	1	5
Cc1ccnc(N/C=C(/NC(=O)c2ccccc2)C(=O)N/N=C\c2ccc(Cl)cc2)n1	0	-29	0	110	32*	9
COc1ccccc1C1CCN(Cc2ccc(C)cc2)CC1	0	2	-1	102	2	-1
Cc1ccc(S(=O)(=O)/N=C2/C=C(Sc3ncn[nH]3)C(=O)c3ccccc32)c(C)c1	0	nt	nt	155	7	38*
CCOC(=O)COc1c(Cl)cc(/C=C2\N=C(C)OC2=O)cc1OC	0	5	-1	107	8	66*
CCCCCCCCCCCCCCCC[N+](C)(C)CC	1.8*	10	-2	74	-2	15
COc1ccc(N2CSC3=C(C#N)C(c4cc(OC)c(OC)cc4OC)CC(=O)N3C2)c(OC)c1 (stereo unspecified)	0	-12	1	107	5	38*
CC1=C(C(=O)OCc2ccccc2)C(c2ccc(Br)cc2)NC(=O)N1CCCCCC(=O)O (stereo unspecified)	nt	38*	0	nt	-2	6
COc1ccc(CNC(=O)CSc2nc(SC)ns2)cc1	0	4	0	100	4	13
CCOC(=O)C(NC(=O)N(C)C)(Nc1sc(C)c(CC)c1C#N)C(F)(F)F (stereo unspecified)	1	-6	0	103	15	32*
CC1C/C(=N\NC(=O)c2ccc(NS(=O)(=O)c3ccc(Br)cc3)cc2)CC(C)(C)C1 (stereo unspecified)	-1	0	0	101	0	37*
CCCCCC(=O)N(O)C1CC(=O)N(c2ccccc2)C1=O (stereo unspecified)	0	0	0	99	4	75*
C#CCOCCOCCOCCNc1nc(N2CCN(C(=O)CCCCCCCCCCNC(=O)Cn3cc(C[C@@H](C)O)nn3)CC2)nc(N2CCN(C(=O)CCCCCCCCCCNC(=O)[C@H](CCCN=C(N)N)n3cc(C[C@@H](C)CC)nn3)CC2)n1	0	35*	-1	109	8	?
C#CCNC(=O)C1=C[C@@H](c2coc3ccccc3c2=O)C[C@@H](OCc2ccc(CO)cc2)O1	0	2	0	114	-4	36*
SMILES	Efflux pump mplx	IDE cell activ	Tb MetRS inh	CR mimetic SO	IDE inh	HDAC3 inhib
COc1ccc(C(=O)n2cnnc2N)cc1	0	5	-1	87	3	81*
CSCCC(NS(=O)(=O)c1ccc(C)cc1)C(=O)NCC(C)(C)N1CCOCC1 (stereo unspecified)	0	2	0	87	1	1
CC(=O)Nc1c2c(nn1-c1ccc(F)cc1)CSC2	0	-2	1	94	2	?
CC(=O)Nc1ccc(S(=O)(=O)NCCSCc2ccc(Cl)cc2Cl)cc1	0	7	13*	99	2	-1
O=C(c1cnn(C(=O)c2ccco2)c1)c1cc(F)ccc1O	0	27*	0	97	2	0
Cc1ccc(NC(=S)NCc2ccc(Cl)cc2)c(C)c1	1	7	-1	78	3	-8
O=C(COC(=O)c1cccnc1Cl)NC1CCCc2ccccc21 (stereo unspecified)	0	4	0	89	-5	-11
COc1ccc(CC(=O)Nc2nc3ccccc3[nH]2)cc1	0	9	0	94	3	5
COc1ccc(/C=C2/S/C(=N/S(=O)(=O)Cc3ccccc3)NC2=O)cc1OC	0	-2	-1	117	-1	7
CC(C)(O)C#Cc1ccccc1C(=O)NC(CC(N)=O)C(=O)O (stereo unspecified)	0	18*	-1	108	-3	3
CCCCCC[N+](C)(C)CC/C=C1/c2ccccc2Sc2ccc(Cl)cc21	0	-2	0	107	1	1
O=C(O)C(CCc1ccccc1)N1CCOCC1 (stereo unspecified)	nt	nt	0	nt	nt	nt
Cn1ncc(C#N)c1NC(=O)C1CC(c2ccccc2Cl)=NO1 (stereo unspecified)	0	nt	nt	44*	8	-2
Cn1cccc1Cc1nnc(SCC(=O)NCCc2ccccc2)n1C	0	-1	0	86	3	4
CC(C)(C)NS(=O)(=O)c1ccc(NC(=O)C(Sc2ccccc2)c2ccccc2)cc1 (stereo unspecified)	0	1	-1	93	5	29*
COc1cccc2cc(-c3ccnc(=S)[nH]3)oc12	0	nt	nt	85	39*	-1
C[C@H](NC(=O)c1nc[nH]c1C(=O)N[C@@H](Cc1ccccc1)C(=O)OC(C)(C)C)c1ccccc1	0	10	0	106	-8	28*
Cc1ccc(NC(=O)CN2CCN(C(=O)c3ccco3)CC2)cc1	0	0	0	99	-3	3
Cc1ccsc1C(=O)OCc1nc2ccsc2c(=O)[nH]1	0	-2	0	99	3	-3

Screening data from PubChem.
